# Assay outcomes (PubChem)
# The list is not random: actives were taken first. Their share in the collection is about 5.8%.
# Pf Dd2 growth: inhibitors of Plasmodium falciparum Dd2 growth; P. falciparum Dd2 growth, SYBR Green, 72 h; hits give low values; activity change, % at 10 µM; AID 1159554; 2.3% of 94,000 active; in the data active = activity change below about -80%; inconclusive = no clear call, values can overlap the other calls
# T cruzi growth-1: T. cruzi proliferation inhibition | T. cruzi beta-gal in NIH3T3, GalScreen luminescence, 90 h | AID 624255 | inhibition, % at 8.34 µM | 5.9% of 77,000 active;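 active = mean inhibition above about 93%, with at least 55% of replicates each passing it, limit read from the data, passing the limit was not always enough; inconclusive = only one of those two conditions holds; inactive = neither condition holds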
# KDM4C inh: blocks human GASC-1 (KDM4C) demethylase activity; Q9H3R0; GST-KDM4C 2-372, H3K9me3 peptide, LANCE TR-FRET; inhibition, % at 12.5 µM; 0.15% of 96,000 active;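 active = mean replicate inhibition above about 25%, with at least 55% of replicates also reaching it, limit read from the data, passing the limit was not always enough; inconclusive = only one of those two conditions met; inactive = neither condition met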
#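 Material: GST-tagged GASC-1 (JMJD2C) catalytic fragment, aa 2-372 / Quantity: enzyme final amount 10 nM / Medium: HEPES buffer, pH 7.5, plus ascorbate / Doses: one test concentration per compound / Incubation: 30 min reaction, 60 min detection, RT / Measured by: LANCE TR-FRET / Read-out: inhibition from TR-FRET ratio decrease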
# IDH1 R132H inh: IDH1 R132H (human) inhibition. O75874. IDH1 R132H reductase, diaphorase/resazurin fluorescence, 60 min. 0.18% of 70,000 active. inhibition, % at 10 µM; in the data active = inhibition above about 34%; inconclusive = no clear call, values can overlap the other calls; inactive = below about 11%;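 also: 0% = DMSO and 100% = no enzyme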
# Target sequence (O75874 whole entry R132H): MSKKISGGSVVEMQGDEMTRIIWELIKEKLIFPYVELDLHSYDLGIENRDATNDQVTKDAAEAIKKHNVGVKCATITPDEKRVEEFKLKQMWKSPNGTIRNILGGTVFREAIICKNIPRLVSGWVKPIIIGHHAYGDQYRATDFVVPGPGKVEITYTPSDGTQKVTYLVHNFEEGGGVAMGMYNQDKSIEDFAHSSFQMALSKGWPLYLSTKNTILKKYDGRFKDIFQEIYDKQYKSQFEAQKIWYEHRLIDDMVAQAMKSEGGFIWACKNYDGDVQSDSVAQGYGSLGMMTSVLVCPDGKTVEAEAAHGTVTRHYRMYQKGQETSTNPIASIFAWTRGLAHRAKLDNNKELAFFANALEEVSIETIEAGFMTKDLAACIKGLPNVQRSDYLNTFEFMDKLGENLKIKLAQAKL
# T cruzi growth-2: inhibitors of T. cruzi proliferation | shares compounds with T cruzi growth-1 | T. cruzi beta-gal in NIH3T3, GalScreen luminescence, 90 h | inhibition, % at 8.35 µM | 72% of 5,600 active;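 active = mean replicate inhibition above about 95% and at least 55% of replicates individually reaching it, limit read from the data; inconclusive = only one of the two criteria is met; inactive = neither criterion is met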
# T cruzi growth-3: Trypanosoma cruzi proliferation inhibition | T. cruzi beta-gal in NIH3T3, GalScreen luminescence, 90 h | 21% of 5,600 active | inhibition, % at 2.09 µM | AID 651740 | shares compounds with T cruzi growth-1;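 active = mean inhibition above about 95%, with at least 55% of replicates also reaching it, limit read from the data; inconclusive = meets just one of the two conditions; inactive = meets neither condition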;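 also: plate controls were neutral control median for no effect and positive control median for full effect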
# 3T3 cytotox: NIH/3T3 (mouse) viability loss; shares compounds with T cruzi growth-1; NIH/3T3 viability, CellTiter-Glo ATP luminescence, 90 h; cytotoxicity (signal decrease), % at 8.35 µM; 14% of 5,600 active;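 active = mean signal decrease across replicates above about 35% based on untreated-well scatter, with enough replicates individually passing, limit read from the data; inconclusive = no rule stated though some were filed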;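 also: 0% = median of neutral control wells and 100% = median of positive control wells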
# 3T3 cytotox 2: cytotoxicity in mouse NIH/3T3 fibroblasts. shares compounds with T cruzi growth-1. NIH/3T3 viability, CellTiter-Glo ATP luminescence, 90 h. inhibition, % at 24.9 µM. 56% of 5,600 active;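 active = mean loss of cell viability signal at or above a set limit, and enough replicates individually reaching it; inconclusive = meets only the mean limit or only the replicate share; inactive = meets neither condition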;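 also: 0% = median of neutral control wells and 100% = median of positive control wells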
# An asterisk follows results filed as active; ? = inconclusive; . = no result shown.
SMILES,Pf Dd2 growth,T cruzi growth-1,KDM4C inh,IDH1 R132H inh,T cruzi growth-2,T cruzi growth-3,3T3 cytotox,3T3 cytotox 2
O=C(Nc1cc(F)ccc1F)N1CCCCN2[C@H](C1)[C@H](c1ccc(-c3ccncc3)cc1)[C@@H]2CO,0,85,0,.,.,.,.,.
COc1cccc(-c2ccc3c(c2)O[C@H](CN(C)C(=O)C2CCCCC2)[C@@H](C)CN([C@@H](C)CO)S3(=O)=O)c1,-37,97*,-4,.,111*,80,-5,76*
COc1cccc(-c2ccc3c(c2)[C@@H]2[C@@H](CCN2C(=O)C2CCOCC2)[C@H](CO)N3)c1,-46,111*,0,.,90,52,-15,-6
O=C(Nc1cccc(F)c1)N1CCCCN2[C@H](CO)[C@@H](c3ccc(C#Cc4cccnc4)cc3)[C@@H]2C1,-28,105*,-2,.,109*,?,15,81*
Cc1ccccc1S(=O)(=O)N1CC[C@@H]2[C@H](CO)Nc3ccc(-c4ccccc4F)cc3[C@@H]21,-12,110*,1,.,97*,77,8,106*
C[C@@H]1CN([C@@H](C)CO)C(=O)c2cc(/C=C/c3ccccc3)cnc2O[C@@H]1CN(C)C(=O)Nc1ccccc1F,-30,109*,0,2,89,36,14,24*
CN(C)CC#Cc1ccc([C@H]2[C@H](CO)N3CCCCN(C(=O)CN(C)C)C[C@@H]23)cc1,-89*,?,3,.,76,16,15,25
CCCC#Cc1ccc2c(c1)O[C@@H](CN(C)Cc1ccncc1)[C@H](C)CN([C@H](C)CO)S2(=O)=O,-70,117*,8,7,98*,102*,72*,105*
OC[C@@H]1[C@H](c2ccc(-c3ccccc3)cc2)[C@H]2CN(CCC(F)(F)F)CCCCN12,-80*,104*,-1,.,103*,62,19,106*
C[C@@H]1CN([C@H](C)CO)C(=O)c2ccccc2-c2ccccc2CO[C@H]1CN(C)S(=O)(=O)c1ccc(F)cc1,53,-11,1,.,.,.,.,.
COCCN(C[C@H]1[C@@H](c2ccccc2)[C@H](CO)N1C(C)=O)C(=O)c1ccncc1,1,?,2,.,61,-16,-11,-4
COc1ccc(S(=O)(=O)N(C)CC(=O)Nc2cc([N+](=O)[O-])ccc2C)cc1C,.,.,.,0,.,.,.,.
C[C@H]1CN([C@@H](C)CO)C(=O)c2cc(NC(=O)CCC(F)(F)F)ccc2O[C@@H]1CN(C)S(C)(=O)=O,36,-6,-1,.,.,.,.,.
C[C@@H]1CN([C@H](C)CO)S(=O)(=O)c2ccc(C#CCN(C)C)cc2O[C@H]1CN(C)CC1CCCC1,-77,104*,2,0,107*,69,11,104*
COCC#Cc1ccc([C@@H]2[C@H](CO)N3CCCCN(S(=O)(=O)c4ccccc4F)C[C@@H]23)cc1,-43,59,0,.,.,.,.,.
C[C@@H]1CN([C@H](C)CO)S(=O)(=O)c2ccc(-c3cccc(C#N)c3)cc2O[C@H]1CN(C)C,-18,110*,8,0,87,28,25,36*
C[C@@H]1CCCCO[C@H](CN(C)S(=O)(=O)c2cccs2)[C@@H](C)CN([C@@H](C)CO)C(=O)c2cc(NS(=O)(=O)c3ccc(Cl)cc3)ccc2O1,-57,93*,0,.,98*,99*,-16,-2
COc1ccccc1C#Cc1ccc2c(c1)O[C@H](CN(C)Cc1cccnc1)[C@@H](C)CN([C@@H](C)CO)S2(=O)=O,-53,.,-2,-2,.,.,.,.
COc1cccc(NC(=O)N(C)C[C@@H]2Oc3cc(/C=C/c4ccccc4)ccc3S(=O)(=O)N([C@H](C)CO)C[C@H]2C)c1,-48,.,-1,2,.,.,.,.
CN(C)C(=O)c1cccc(-c2ccc([C@H]3[C@H](CO)N4C(=O)CN(C(=O)C5CCCC5)C[C@@H]34)cc2)c1,22,.,0,.,.,.,.,.
CC(C)(O)C#Cc1ccc([C@H]2[C@H]3CN(Cc4ccccc4F)CCCCN3[C@H]2CO)cc1,-22,44,2,.,.,.,.,.
C[C@@H]1CCCCO[C@H](CN(C)C(=O)Nc2ccc(C(F)(F)F)cc2)[C@H](C)CN([C@@H](C)CO)C(=O)c2cc(NC(=O)Nc3ccc4c(c3)OCO4)ccc2O1,-67,117*,-3,-2,107*,109*,-7,6
O=C(c1ccc(F)cc1)N1CCCCN2[C@H](CO)[C@@H](c3ccc(/C=C/c4ccccc4)cc3)[C@@H]2C1,1,72,-1,.,.,.,.,.
C[C@H](CO)N1C[C@H](C)[C@H](CN(C)S(=O)(=O)c2ccc(Cl)cc2)Oc2ccc(NS(=O)(=O)c3ccc(F)cc3)cc2C1=O,-34,?,-2,0,98*,45,40*,?
C[C@@H]1CN([C@@H](C)CO)C(=O)Cc2cc(NS(=O)(=O)c3ccc(F)cc3)ccc2O[C@H]1CN(C)S(=O)(=O)c1ccccc1,-28,-12,-2,2,.,.,.,.
Cc1noc(C)c1S(=O)(=O)N(C)C[C@H]1OCCCC[C@@H](C)Oc2ccc(NC(=O)Nc3ccc4c(c3)OCO4)cc2C(=O)N([C@@H](C)CO)C[C@H]1C,-78,108*,-1,2,105*,25,28,21
O=C(C[C@@H]1CC[C@H](NC(=O)c2ccccc2)[C@@H](CO)O1)Nc1ccc(-c2ccccc2)cc1,-26,-20,3,0,.,.,.,.
COc1ccc2c3c(n(C)c2c1)[C@H](CO)N(CC1CCCC1)CC31CCN(Cc2nccs2)CC1,-71,.,1,.,.,.,.,.
C[C@@H]1CN([C@@H](C)CO)S(=O)(=O)c2ccc(-c3cccc(F)c3)cc2O[C@H]1CN(C)S(=O)(=O)c1ccc(F)cc1,-78,113*,1,.,101*,108*,49*,48*
C[C@@H]1CCCCO[C@@H](CN(C)C(=O)C2CCCCC2)[C@H](C)CN([C@@H](C)CO)C(=O)c2cc(NC(=O)Nc3ccc(C(F)(F)F)cc3)ccc2O1,-6,121*,-1,0,97*,108*,-9,9
